Test results taken from ChEMBL document CHEMBL4513216, “Probing the Open Global Health Chemical Diversity Library for Multistage-Active Starting Points for Next-Generation Antimalarials” (ACS Infect Dis, 2020).

Experiment: Toxicity liver stage against HepG2, at 10uM
Assay type: cell-based
Set-up: test concentration 10 uM, cell line HepG2-A16-CD81EGFP
Settings: human, HepG2-A16-CD81EGFP cells; read-out: INHIBITION
Summary of the method: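 Uninfected HepG2-A16-CD81EGFP cells, 3 × 10^3 per well, 1536-well, plated on prespotted compound at 10 μM final, parasite-free screening media added to match infected plates; puromycin 10 μM positive, DMSO 0.5% negative; run in parallel with 48 h PbLuc assay at 37 °C, 5% CO2; viability by CellTiter-Glo luminescence, normalized to controls.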

CC(=O)N(C)Cc1ccccc1NCc1c(C)noc1C
cytotoxicity at 10 µM: 5.76%

COCCOc1ccnc(-c2noc([C@@H]3CCCN3CC(C)C)n2)c1
cytotoxicity at 10 µM: -8.64%

CCNC(=O)N1CC[C@@H](CC(=O)O)[C@@H](CC2=NCCc3ccccc32)C1
cytotoxicity at 10 µM: 2.7%

Cc1ccc(Oc2ncccc2C(=O)O)c(C)c1
cytotoxicity at 10 µM: 2.4%

COc1ccc(CN2CC(O)CN(C(=O)OCC(C)(C)C)CC2=O)cc1 (configuration not stated)
cytotoxicity at 10 µM: 2.55%

O=C(CCn1ccc(=O)[nH]c1=O)N1CCC(Oc2ncccc2Cl)CC1
cytotoxicity at 10 µM: 1.71%

Cc1oncc1C(=O)N1CC2CC1(C(=O)N1CCCC1)C2
cytotoxicity at 10 µM: 4.91%

CO[C@H]1CCN(C(=O)c2cc(C)on2)[C@H]1Cc1ccncc1
cytotoxicity at 10 µM: 1.2%

O=C(CC1CC1)N1C[C@@H]2CN(c3ccccc3)C(=O)[C@@H]2C1
cytotoxicity at 10 µM: -1.48%

c1cc(CN2CCc3nc(N4CCOCC4)nc(NC4CC4)c3C2)co1
cytotoxicity at 10 µM: 12%

CN(C)C(=O)CN1C[C@H]2CCN(C(=O)c3ccncc3)CC[C@H]2S1(=O)=O
cytotoxicity at 10 µM: -1.55%

CNC(=O)[C@@]12CCC3(CCN(C(=O)COC)CC3)[C@@H]1CN(S(C)(=O)=O)C2
cytotoxicity at 10 µM: 4.53%

COCC1c2nnn(CC3CC3)c2CCN1C(=O)c1ccnnc1 (configuration not stated)
cytotoxicity at 10 µM: -7.44%

Cc1nc(C)c(C(=O)N2CCCC2(C)C(=O)NC2CCCC2)s1 (configuration not stated)
cytotoxicity at 10 µM: -1.13%

Cc1ccc(N(C)[C@@H]2CC[C@@H]3CN(C(=O)CC4CCOCC4)C[C@@H]32)nn1
cytotoxicity at 10 µM: -1.79%

Cc1ccc(CNC(C)c2cc(F)ccc2N2CCN(C)CC2)o1 (configuration not stated)
cytotoxicity at 10 µM: 0.513%

O=C1NCCCCC1SCc1coc(-c2cccc(F)c2)n1 (configuration not stated)
cytotoxicity at 10 µM: 7%

Cn1nc2c(cc1=O)CN(CC1CCCCO1)CC2 (configuration not stated)
cytotoxicity at 10 µM: 2.58%

COc1ccc(-n2cc(CNC(=O)c3ccccn3)nn2)cc1
cytotoxicity at 10 µM: -4.05%

CN(C)c1ccc(NC(=O)CN2CCS(=O)(=O)CC2)cn1
cytotoxicity at 10 µM: 6.56%

CCOc1ccc(N(C)Cc2nnc(C3CC3)o2)cc1
cytotoxicity at 10 µM: 8.17%

CCC(CC)(CCCNC(=O)c1c(C)noc1C)C1OCCO1
cytotoxicity at 10 µM: 1.98%

Cn1c(CS(=O)(=O)Cc2ccc(Cl)cc2)cc(=O)n(C)c1=O
cytotoxicity at 10 µM: 5.59%

Cn1c(N)nnc1SC1CCCN(c2ccccc2F)C1=O (configuration not stated)
cytotoxicity at 10 µM: -7.29%

CC(C)N(C)C(=O)C1CSCN1S(=O)(=O)c1cccs1 (configuration not stated)
cytotoxicity at 10 µM: -5.96%

Cc1cnn(CC(C)NCc2cc(=O)n3cc(C)ccc3n2)c1 (configuration not stated)
cytotoxicity at 10 µM: 3.89%

CCN(C(=O)C1=NN(c2ccccc2)C(=O)CN1)c1ccccc1
cytotoxicity at 10 µM: 12%

COc1c(C2CCCN2c2ncnc3c2cnn3C)c(C)nn1C (configuration not stated)
cytotoxicity at 10 µM: 1.95%

CCN(CC(=O)NC)C(=O)c1sc(Cc2ccccc2)nc1C
cytotoxicity at 10 µM: -6.37%

CC1(NC(=O)CC2CCc3ccccc32)CCOCC1 (configuration not stated)
cytotoxicity at 10 µM: 0.995%

CC(C)(C)c1noc(CN2CCCC(CNS(N)(=O)=O)C2)n1 (configuration not stated)
cytotoxicity at 10 µM: 1.3%

CC(C)c1n[nH]c(C2CN(CC(=O)N(C)Cc3ccco3)CCO2)n1 (configuration not stated)
cytotoxicity at 10 µM: -5.92%

CCCn1nnnc1CSc1nccn1CC
cytotoxicity at 10 µM: -5.15%

O=C(c1ccoc1)N1CCC(NCc2ccccc2-n2ccnc2)CC1
cytotoxicity at 10 µM: 5.89%

CNC(=O)C1CCN(C(=O)NCc2ccc(C)n2C)CC1
cytotoxicity at 10 µM: -1.81%

COc1cc(CCNC(=O)NCCC2CCCO2)ccc1C (configuration not stated)
cytotoxicity at 10 µM: 9.92%

CCOCC(=O)N(Cc1ccccn1)Cc1ccccc1C
cytotoxicity at 10 µM: 3.21%

Cc1nc(CN2CCN(C(=O)c3ccc(=O)n(C)c3)CC2)cs1
cytotoxicity at 10 µM: -2.95%

CC(C)c1cc(CNC(=O)NCc2cccc(N3CC=CC3)c2)on1
cytotoxicity at 10 µM: 9.99%

CCCc1cc(NCCn2cccn2)n2ncnc2n1
cytotoxicity at 10 µM: 5.28%

Cc1ccc(CN(C)C(=O)CN2CCCC2c2cnn(C)c2)o1 (configuration not stated)
cytotoxicity at 10 µM: -1.69%

CCOC(=O)NCCC(=O)NC(C)(C)c1ccc2c(c1)OCCO2
cytotoxicity at 10 µM: -0.418%

COc1cc(NCc2c(C)noc2C)c(C(=O)N(C)C)cc1OC
cytotoxicity at 10 µM: 6.85%

O=C(NCc1csc2ccccc12)NCC1(O)CCSC1 (configuration not stated)
cytotoxicity at 10 µM: 3.19%

c1ccc(N2CCC(NCCc3ccc(-n4cccn4)cc3)CC2)nc1
cytotoxicity at 10 µM: 21.1%

Cn1cnnc1-c1cncc(NCc2cccc3c2OC(C)(C)C3)c1
cytotoxicity at 10 µM: 7.84%

O=C(C1CCN(c2ccnc3ccc(Br)cc23)CC1)N1CCOCC1
cytotoxicity at 10 µM: 15.6%

Cn1ccc(C(=O)NCCOc2ccc3c(c2)CCC3)cc1=O
cytotoxicity at 10 µM: 3.68%

Cc1csc(CNc2cnn(CC(C)C)c2)n1
cytotoxicity at 10 µM: -6.63%

COCCCn1ccc(NS(=O)(=O)c2cc(C)c(F)cc2F)n1
cytotoxicity at 10 µM: 20.1%

CCC(C)(NCc1nc(C)c(C)o1)c1nccs1 (configuration not stated)
cytotoxicity at 10 µM: -2.05%

Cc1noc(C)c1CC(=O)N1CCCC(n2ccnc2C)C1 (configuration not stated)
cytotoxicity at 10 µM: -4.49%

COc1ccccc1OC(C)CNC(=O)c1cnc[nH]1 (configuration not stated)
cytotoxicity at 10 µM: 1.57%

CC(C)N1Cc2cccc(NCC(=O)N(C)C3CCCCC3)c2C1
cytotoxicity at 10 µM: 4.83%

FC(F)(F)C1CCCn2c(CNCc3ccsc3)nnc21 (configuration not stated)
cytotoxicity at 10 µM: 16.5%

COC1CCN(C(=O)c2c(Cl)c3ccccc3n2C)CC1
cytotoxicity at 10 µM: 4.39%

CC(=O)Nc1nc(CN2CCCCC2Cn2cccn2)cs1 (configuration not stated)
cytotoxicity at 10 µM: -6.7%

Cc1oncc1C(=O)N1CCC2(CC1)C(c1cnn(C)c1)CC(=O)N2C (configuration not stated)
cytotoxicity at 10 µM: -75.6%

N#Cc1ccc(Nc2nc3c(s2)C(=O)CN(CC2CC2)C3)cc1
cytotoxicity at 10 µM: -5.28%

COc1cccc(Cn2ncnc2COC(C)C)c1
cytotoxicity at 10 µM: -5.62%

CCO[C@H]1COC[C@@H]1NC(=O)CCc1nc(-c2ccccc2)no1
cytotoxicity at 10 µM: 15.8%

CCC(=O)Nc1cc(Cl)ccc1C(=O)N(C)Cc1noc(CC)n1
cytotoxicity at 10 µM: 7.1%

Cc1ncsc1C(=O)N1CCCC(c2nccn2Cc2cscn2)C1 (configuration not stated)
cytotoxicity at 10 µM: -0.0612%

COc1ccc2c(=O)n(CC3CCCCN3C)ccc2c1OC (configuration not stated)
cytotoxicity at 10 µM: 3.19%

Cn1ccnc1C1CCN(CCC2CCOC2)CC1 (configuration not stated)
cytotoxicity at 10 µM: -4.06%

CC1(C)CN(S(=O)(=O)N2CCCC2)CC1c1ccccc1 (configuration not stated)
cytotoxicity at 10 µM: -0.71%

N#Cc1ccccc1CN1CCC(c2nccn2CC(N)=O)CC1
cytotoxicity at 10 µM: -8.61%

CCC(NC(=O)CC1CCN(CC)CC1)c1cn2cccnc2n1 (configuration not stated)
cytotoxicity at 10 µM: 2.46%

CCc1ccccc1NC(=O)c1cccc(N(C)S(C)(=O)=O)c1C
cytotoxicity at 10 µM: -4.68%

COc1ccccc1OCc1cc(C(=O)N2C[C@@H](C)O[C@@H](C)C2)n[nH]1
cytotoxicity at 10 µM: -4.91%

Cc1cc(C2CCC2)nc(N(C)Cc2cnccn2)n1
cytotoxicity at 10 µM: -1.86%

CN(Cc1cc2n(n1)CCNC2)Cc1n[nH]c2c1CCC2
cytotoxicity at 10 µM: 5.04%

NC(=O)N1CCCC(C(=O)NCCc2nc(Cc3ccccc3)no2)C1 (configuration not stated)
cytotoxicity at 10 µM: 8.5%

COCC1CCCCN1C(=O)c1cc(-c2cccc(OC)c2)n[nH]1 (configuration not stated)
cytotoxicity at 10 µM: 9.34%

O=C1CCC2(CCN(Cc3cc(F)ccc3Cl)CC2)CN1C1CCCC1
cytotoxicity at 10 µM: 53.1%

Nc1cc2c(nn1)CCN(C(=O)c1cccc3c1OCO3)C2
cytotoxicity at 10 µM: -8.08%

Cc1nn(C)c(C)c1C1CCCN1C(=O)CCCNc1ncccn1 (configuration not stated)
cytotoxicity at 10 µM: -3.43%

c1ncc2c(n1)CN(Cc1nc(-c3ccsc3)no1)CC2
cytotoxicity at 10 µM: -4.77%

CCCc1nc(C(C)(C)NC(=O)C2CC(=O)N(C3CCCC3)C2)no1 (configuration not stated)
cytotoxicity at 10 µM: -0.734%

CC(C)c1n[nH]c(C2CN(C(=O)CCc3cscn3)CCO2)n1 (configuration not stated)
cytotoxicity at 10 µM: -1.51%

Cc1ncsc1C(=O)N(C)Cc1ccccc1
cytotoxicity at 10 µM: -6.92%

Cc1nc(CN2CCCC(NCc3cccc(C(N)=O)c3)C2)no1 (configuration not stated)
cytotoxicity at 10 µM: -14.5%

CC1CN(Cc2ccc(-n3cccn3)cc2)CCO1 (configuration not stated)
cytotoxicity at 10 µM: -7.18%

Cc1ccc(-c2nc(CN3CCCC3Cn3cncn3)cs2)o1 (configuration not stated)
cytotoxicity at 10 µM: -7.88%

CCc1cnc(CN2CCC(N(Cc3noc(CC)n3)C(C)=O)C2)o1 (configuration not stated)
cytotoxicity at 10 µM: -4.17%

CC(NC(=O)NCCn1ccnc1)c1ccc2c(c1)CCC(=O)N2 (configuration not stated)
cytotoxicity at 10 µM: -18.1%

CCN1CCN(c2ccc(CNC(=O)c3cnn(C)c3C)cn2)CC1
cytotoxicity at 10 µM: -11.1%

CCN(Cc1cccc2c1OCO2)C(=O)Nc1cn[nH]c1
cytotoxicity at 10 µM: -17.2%

Cc1occc1C(=O)N1CCCC(c2nncn2C)C1 (configuration not stated)
cytotoxicity at 10 µM: -16%

COc1ccc(C2CCCN2C(=O)Nc2ccc(OC)nc2)cc1 (configuration not stated)
cytotoxicity at 10 µM: 2.58%

Cc1cc(C)n(CC2CCCCN2CC(=O)N(C)Cc2ccco2)n1 (configuration not stated)
cytotoxicity at 10 µM: -9.75%

Cc1cc(NC(=O)C(C)N2CCN(c3nc(C)ns3)CC2)on1 (configuration not stated)
cytotoxicity at 10 µM: -9.48%

CCNC(=O)N1CCN(C(=O)c2cc(Cl)cc3cccnc23)CC1
cytotoxicity at 10 µM: -9.62%

CC(NC(=O)NCCCN(C)S(C)(=O)=O)c1cccc(Cl)c1 (configuration not stated)
cytotoxicity at 10 µM: 3.44%

Cc1cn2nc(N3CCCC3Cn3nc(C)cc3C)sc2n1 (configuration not stated)
cytotoxicity at 10 µM: -1.32%

COc1ccc(CN2CCCC(Cn3nc(C)nc3C)C2)cc1F (configuration not stated)
cytotoxicity at 10 µM: -0.409%

CC(C)NC(=O)c1sc2ccccc2c1C1CCC(CN)CC1 (configuration not stated)
cytotoxicity at 10 µM: -3.28%

CN1CC(=O)N(c2cccc(F)c2)CC12CCN(Cc1cncn1C)C2 (configuration not stated)
cytotoxicity at 10 µM: -0.791%

Cc1ncnc2c1CCN(c1ccccn1)CC2
cytotoxicity at 10 µM: -157%

Cn1cc(CN2CCCC23CCN(C(=O)c2ccsc2)CC3)cn1
cytotoxicity at 10 µM: 0.993%

CC(C)NC(=O)C1CN(Cc2ccc(F)cc2)CC12CCOCC2 (configuration not stated)
cytotoxicity at 10 µM: 3.86%

O=C(NCc1ccccn1)[C@]12COC[C@H]1CN(Cc1ccsc1)C2
cytotoxicity at 10 µM: 4.91%

O=C(Nc1cccnc1)[C@H]1CN(Cc2nccs2)C[C@H]2OCC[C@@H]12
cytotoxicity at 10 µM: 2.88%

Cc1noc(C)c1-c1nc(C2CCCNC2)ccc1CO (configuration not stated)
cytotoxicity at 10 µM: -21.3%

CCC(=O)N1CCC2(CC1)CN(CCO)Cc1ccccc12
cytotoxicity at 10 µM: 5.23%

Cc1nc(C)n(CC2CN(Cc3ccncc3)Cc3nccn3C2)n1 (configuration not stated)
cytotoxicity at 10 µM: -142%

CN1CCC(c2nc3ccc(-c4ccccc4)cn3n2)CC1
cytotoxicity at 10 µM: -5.29%

c1c[nH]c(CN2CCC3(CC2)COCCN(CCN2CCCC2)C3)c1
cytotoxicity at 10 µM: -3.86%

CN(C)Cc1cn2c(n1)CN(C(=O)Cc1ccsc1)CC2
cytotoxicity at 10 µM: -136%

O=C1Nc2ccccc2C12CCN(c1nccs1)CC2
cytotoxicity at 10 µM: -0.449%

c1cnc2[nH]c(C3CCCNC3)c(CN3CCCOCC3)c2c1 (configuration not stated)
cytotoxicity at 10 µM: -1.43%

c1ccc(OC2C[C@@H]3CN(Cc4cnccn4)C[C@@H]3C2)cc1 (some centres not stated)
cytotoxicity at 10 µM: -5.92%
